AI-2 QS mod = modulators of Vibrio harveyi AI-2 quorum sensing system; Vibrio harveyi JMH597 AI-2 luminescence/OD600 ratio, 9 h; hits give low values; strain lacks LuxN and CqsS sensors; 0 = neutral-control median; activity change, % at 7.5 µM; hit rate 0.4% among 300,000; AID 2094; in the data active means activity change below about -75%, passing the limit was not always enough;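 further: luminescence divided by OD600 gain over 9 h not by final OD600 alone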
Tb MetRS inh = blocks T. brucei methionyl-tRNA synthetase activity; inhibition, % at 11.9 µM; AID 624268; hit rate 0.4% among 360,000; purified T. brucei MetRS, ATP depletion, Kinase-Glo luminescence;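 active means inhibition above a per-plate cutoff of the control wells' mean inhibition plus 3 SD, cut at about 5.5% in these data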;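 further: 0% = DMSO wells median and 100% = median of wells with control inhibitor compound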
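assay system = parasite MetRS enzyme | timing = 15 min preincubation, 2 h reaction, all 25 °C | evaluation = percent inhibition relative to median high and low control wells | medium = HEPES buffer containing pyrophosphatase, BSA, spermine, DTT | compound = single dose, 11.9 µM final nominal, 0.9% final DMSO | detection = Kinase-Glo luminescence, ATP depletion format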
AHR activator = activates the human aryl hydrocarbon receptor | activation, % at 5 µM | AID 2796 | hit rate 2.5% among 320,000 | AHR-responsive luciferase reporter cells, luminescence; in the data active means activation above about 47%;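 further: 0% = vehicle wells and 100% = reference agonist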
MsrA inh = bovine MsrA inhibition; hit rate 0.75% among 360,000; AID 651718; purified bovine MsrA, absorbance read-out; inhibition, % at 15.5 µM; in the data active means inhibition above about 4.5%;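 further: 0% = vehicle wells with enzyme and 100% = reference inhibitor wells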
bovine MsrA act = bovine methionine sulfoxide reductase A activation. purified bovine MsrA, absorbance read-out. activation, % at 10.6 µM. hit rate 0.3% among 360,000; in the data active means activation above about 7.5%;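 further: 0% = vehicle and 100% = reference activator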
m5-HT2A agonist = agonists of mouse serotonin 5-HT2A receptor (HTR2A); P35363; CHO-K1 mHTR2A beta-arrestin complementation, luminescence; percent of 30 µM serotonin response; activation, % at 7.6 µM; hit rate 0.66% among 360,000;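 active means activation above a run cutoff, the mean activation of all tested compounds plus 3 SD, cut at about 14% in these data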;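 further: 0% = plate median of compound wells and 100% = 30 µM serotonin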
Target sequence (P35363 whole entry, looked up): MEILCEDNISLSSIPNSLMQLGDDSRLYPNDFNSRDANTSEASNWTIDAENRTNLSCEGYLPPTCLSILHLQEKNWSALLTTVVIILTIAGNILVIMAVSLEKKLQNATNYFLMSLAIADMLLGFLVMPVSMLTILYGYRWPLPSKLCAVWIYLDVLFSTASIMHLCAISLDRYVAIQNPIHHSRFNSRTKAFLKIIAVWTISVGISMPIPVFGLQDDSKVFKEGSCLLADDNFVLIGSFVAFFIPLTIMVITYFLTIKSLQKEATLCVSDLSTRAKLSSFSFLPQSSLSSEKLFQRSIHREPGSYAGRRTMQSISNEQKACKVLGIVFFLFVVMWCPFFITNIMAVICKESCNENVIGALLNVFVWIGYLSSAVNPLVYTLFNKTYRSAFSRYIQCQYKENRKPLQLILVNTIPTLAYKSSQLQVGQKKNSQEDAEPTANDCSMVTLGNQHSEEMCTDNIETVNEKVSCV
MOR ag counter = counter-screen for mouse HTR2A agonists: human mu opioid receptor agonists | shares compounds with m5-HT2A agonist | U2OS OPRM1 beta-arrestin PathHunter, luminescence; DMSO 0%, DAMGO 9.3 µM 100% | activation, % at 9.3 µM | hit rate 5.3% among 2,300 | AID 624380;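 active means mean activation above the mean of DMSO-only wells plus 3 SD, cut at about 0.5% in these data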
m5-HT2A ag conf = mouse HTR2A agonism confirmed | shares compounds with m5-HT2A agonist | AID 624381 | CHO-K1 PathHunter beta-arrestin recruitment, luminescence; DMSO 0%, 30 µM serotonin 100% | activation, % at 7.6 µM | hit rate 19% among 2,300;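 active means mean activation across triplicates above the hit threshold derived in the original primary screen, cut at about 15% in these data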
Numbers without * were called inactive; · = no result given. Rows were chosen to be rich in hits. Some 4.4% of all compounds tested hit in one or more screens of this group.

SMILES | AI-2 QS mod | Tb MetRS inh | AHR activator | MsrA inh | bovine MsrA act | m5-HT2A agonist | MOR ag counter | m5-HT2A ag conf
Cc1cc(OC(C)C(=O)N(Cc2ccco2)C2CCS(=O)(=O)C2)cc(C)c1Cl (centres undefined) | 28.5 | -0.1 | 0.4 | · | -4.6 | 16.9* | -0.7 | -0.8
N#C/C(=C\c1ccccn1)c1ccccn1 | 14.0 | -1.5 | 24.4 | 0.4 | -10.3 | 2.3 | · | ·
CN(C)CCNC(=O)c1cc2ccccc2oc1=O | 5.0 | -1.6 | 2.6 | 2.9 | -7.4 | 15.6* | -0.5 | -2.9
Cc1cc(=O)c(C(=O)Nc2cccc(C(=O)NC3CC3)c2)nn1-c1ccccc1Cl | · | -0.9 | 20.0 | 2.1 | -14.1 | 14.5* | -0.5 | -0.4
c1ccc2c(c1)ccc1ncccc12 | 14.5 | -1.5 | -0.6 | 0.2 | -12.3 | -0.7 | · | ·
CC(C)Cc1cc(C(=O)Nc2sc3c(c2C#N)CCC3)no1 | 15.6 | -0.3 | 2.2 | 0.7 | -9.1 | 17.4* | 0.3 | 4.5
COc1cc(Cl)c(S(=O)(=O)N2CCOCC2)cc1Cl | 6.7 | 0.1 | -1.4 | 0.6 | -0.1 | 14.5* | -0.5 | -3.8
CCCS(=O)(=O)N1CCC(C(=O)N2CCC(Cc3ccccc3)CC2)CC1 | 13.0 | 1.3 | 0.8 | 0.3 | 2.3 | -4.5 | · | ·
COC(=O)[C@]1(Cc2ccccc2)N[C@H](CN(C)C(=O)Nc2ccc(OC)cc2)[C@@H]2C(=O)N(Cc3ccccc3)C(=O)[C@@H]21 | · | -0.8 | 1.7 | -0.7 | -3.8 | 0.5 | · | ·
CN(CC(=O)Nc1ccc(F)c(F)c1F)C(=O)c1n[nH]c(=O)c2ccccc12 | · | -0.4 | 0.3 | 0.1 | -2.3 | 2.3 | · | ·
CC(C)(C)Nc1nc2nonc2nc1NC(C)(C)C | 11.5 | -0.8 | -1.7 | 1.9 | -1.5 | 35.5* | -0.3 | 20.0*
O=C(NCC(=O)N1CCCCCCC1)c1cccc([N+](=O)[O-])c1 | · | -0.6 | 1.1 | -1.4 | -11.0 | 14.6* | -0.6 | -1.1
CCc1ccccc1NC(=O)N1CCc2ccccc21 | 3.6 | -0.2 | -8.8 | -0.9 | 0.3 | 16.5* | -0.5 | -4.1
O=[N+]([O-])c1cc2ncccc2c2ncccc12 | · | -0.3 | · | 3.0 | -3.5 | 14.6* | 0.1 | -4.4
CC1(C)OC(=O)C2=C(CC(CCc3ccccc3)OC2c2ccc(Cl)c(Cl)c2)O1 (centres undefined) | · | · | · | -0.5 | · | · | · | ·
C=CCn1c(=NC(=O)c2ccc(S(=O)(=O)N3CCc4ccccc4C3)cc2)sc2cc(S(N)(=O)=O)ccc21 | 24.4 | -0.1 | 1.9 | 2.9 | -6.8 | 21.9* | -0.7 | 13.2
CC(=O)Nc1c(-c2ccccc2)nc2cc(C)ccn12 | 3.1 | -1.0 | 4.7 | 0.1 | -2.6 | 3.6 | · | ·
Cc1cc(C)n(C(=O)N(c2ccccc2)c2ccccc2)n1 | 7.9 | 0.5 | 2.6 | 2.2 | -1.0 | -3.2 | · | ·
COCCNC(=O)Nc1ccc2c(c1)N(C)C(=O)CS2 | 13.5 | 0.6 | 13.0 | 0.4 | -2.5 | -3.6 | · | ·
CC(=O)C1=C(O)C(=O)OC1c1ccc(Cl)cc1 (centres undefined) | 3.3 | 0.5 | -0.7 | 1.7 | -3.6 | 15.5* | -0.3 | 0.4
C/C(=N\NC(=O)C1CCCC1)c1ccc(Cl)cc1Cl | -16.3 | -0.4 | · | -0.1 | -4.5 | 7.4 | · | ·
COc1ccc(C)cc1NC(=O)c1ccc(CN2CCN(c3ccccc3)CC2)cc1 | 17.2 | -0.4 | 10.7 | -0.4 | -2.6 | 35.8* | -0.4 | 60.9*
Cc1ccccc1C(=O)N[C@H](C(=O)N1CCC[C@H]1C(=O)NCCc1ccccc1Cl)C(C)C | · | · | · | -0.1 | · | · | · | ·
COc1ccccc1C(=O)NCCN1CCN(c2ccccc2)CC1 | 9.0 | -0.1 | -0.7 | -0.1 | 0.3 | 14.5* | -0.6 | 69.5*
CC(C)NC(=O)c1csc(COCCO)n1 | · | -0.2 | · | -0.5 | -5.0 | -1.5 | · | ·
SMILES | AI-2 QS mod | Tb MetRS inh | AHR activator | MsrA inh | bovine MsrA act | m5-HT2A agonist | MOR ag counter | m5-HT2A ag conf
COc1cccc(C(=O)NNC(=O)CCN2CCN(c3ccccc3)CC2)c1 | · | -0.2 | 1.0 | 0.7 | -3.2 | 23.0* | -0.8 | 48.2*
COc1ccc(NC(=O)CNS(=O)(=O)c2cccs2)cc1 | 21.2 | 0.0 | 1.7 | 0.9 | 0.3 | 24.4* | -0.5 | -0.7
COC(=O)C1=C(C)N(Cc2ccccc2C(F)(F)F)C(=NCc2ccc(OC)cc2)NC1CCc1ccccc1 (centres undefined) | · | · | · | -1.1 | · | · | · | ·
c1ccc(Nc2nc(N3CCCCC3)nc(N3CCNCC3)n2)cc1 | 25.5 | -0.8 | -1.4 | 3.6 | -7.3 | 54.7* | -0.5 | 31.1*
CCOC(=O)c1ccc(NC(=O)c2sc3nc(N4CCOCC4)c4c(c3c2N)CCCC4)cc1 | 13.9 | -1.1 | 0.2 | -0.8 | -11.2 | 17.5* | -0.4 | -3.0
COc1ccc(Cl)cc1S(=O)(=O)Nc1ccc2c(c1)n(C)c(=O)n2C | 21.4 | 0.2 | 14.4 | -1.6 | -3.2 | 2.6 | · | ·
O=C1NC(c2ccc(Br)cc2)c2c(-c3ccccc3)n[nH]c21 (centres undefined) | · | · | · | 0.0 | · | · | · | ·
CC(=O)c1cccc(NC(=O)CCC(=O)c2ccc(F)cc2)c1 | -6.5 | -1.2 | · | -0.4 | -6.9 | -2.2 | · | ·
Cc1ccc(C)c(N2N=C(C(=O)Nc3cccnc3)CCC2=O)c1 | · | -0.4 | 3.7 | 0.1 | -5.7 | 15.3* | -0.6 | -1.9
N/C(=N\OC(=O)c1ccc2c(c1)OCO2)c1cccc(Br)c1 | -53.7 | 0.0 | 7.9 | 0.7 | -1.6 | 0.5 | · | ·
O=C(O)c1nn(CC(=O)N(C2CCCCC2)C2CCCCC2)c(=O)c2ccccc12 | 30.4 | -1.3 | 0.8 | 0.7 | -9.7 | 32.6* | 0.1 | 1.3
Oc1cccc(C2c3[nH]c4ccccc4c3CCN2Cc2ccoc2)c1 (centres undefined) | 27.9 | -0.5 | 22.4 | 1.2 | -1.0 | -0.3 | · | ·
OCCNc1nc2ccccc2nc1NCCO | -5.0 | -0.6 | 4.5 | 3.1 | -3.6 | 23.2* | -0.4 | 1.4
Cc1nc2c([nH]1)C1(CCN(Cc3ccccc3)CC1)C(C#N)=C(N)O2 | · | -0.4 | 3.5 | 0.7 | -3.6 | 33.1* | -0.3 | -0.1
CC(C)C[C@@H](CN)NC(=O)c1nc[nH]c1C(=O)N[C@@H](C)C(=O)CNC[C@H](C)NC(=O)c1nc[nH]c1C(=O)N[C@@H](Cc1ccccc1)C(=O)O | · | -0.2 | · | 0.8 | 2.4 | 2.4 | · | ·
CN1C(=O)CC(Sc2ncccc2C(=O)O)C1=O (centres undefined) | 9.7 | -1.2 | 2.1 | 0.2 | -11.3 | 15.0* | -0.5 | 1.5
CCc1ccc([C@@H]2C[C@H]3[C@@H](CN2S(=O)(=O)c2ccc(C)cc2)C(=O)C[C@@H](c2ccccc2F)N3S(=O)(=O)c2ccc(C)cc2)cc1 | · | -0.8 | · | 0.6 | -1.1 | 2.1 | · | ·
